Results taken from ChEMBL document CHEMBL1125796, “Antitumor properties of 2(1H)-pyrimidinone riboside (zebularine) and its fluorinated analogues” (1991).
Where “and” joins values, the source holds several entries; their conditions need not be identical. Equal entries are not always repeated.

Tests used:
Mus musculus [1] = assay: Percent increase in life span of drug-treated mice relative to tumored, vehicle treated controls at a dose of 200 mg/kg ip.; type: functional; conditions: for ILS at 200 mg/kg: Mus musculus, ip
Method in brief: (§1)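 Tumors implanted day 0: B16 melanoma as 0.5 mL of 1:10 brei into BDF1 mice; L1210 or P388 leukemia as 10^6 cells into CDF1 mice, ip or sc. Drug was given in physiologic saline by ip or oral route, QD 1-9. %ILS was calculated against saline-treated tumored controls, with body-weight change difference as the toxicity read-out. Six mice per dose in most experiments.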

Mus musculus [2] = assay: Percent increase in life span of drug-treated mice relative to tumored, vehicle treated controls at a dose of 400 mg/kg ip.; type: functional; method in brief: as §1
Mus musculus [3] = assay: Percent increase in life span of drug-treated mice relative to tumored, vehicle treated controls at a dose of 800 mg/kg ip.; type: functional; method in brief: as §1
Mus musculus [4] = assay: Antitumor activity against L1210 tumor in mice, at a dose of 400 mg/kg per ip administration.; type: functional; conditions: route intraperitoneal
Method in brief: (§2)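 Tumors implanted ip on day 0: B16 melanoma (0.5 mL of 1:10 brei) in BDF1 mice, and L1210 or P388 leukemia (10^6 cells) in CDF1 mice. Compound was given ip in physiologic saline daily on days 1–9. Read-out was % increase in life span versus vehicle-treated tumored controls, with body-weight change difference also recorded. Six mice per dose, three in some P388 groups.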

Mus musculus [5] = assay: Antitumor activity against L1210 tumor in mice, at a dose of 800 mg/kg per ip administration.; type: functional; conditions: route intraperitoneal; method in brief: as §2
Mus musculus [6] = assay: Antitumor activity against L1210 ttumor in mice, at a dose of 200 mg/kg per ip administration.; type: functional; conditions: route intraperitoneal; method in brief: as §2
Mus musculus [7] = assay: Percent increase in life span of drug-treated mice relative to tumored, vehicle treated controls at a dose of 3.75 mg/kg ip.; type: functional; method in brief: as §1
Mus musculus [8] = assay: Percent increase in life span of drug-treated mice relative to tumored, vehicle treated controls at a dose of 0.68 mg/kg ip.; type: functional; method in brief: as §1
Mus musculus [9] = assay: Percent increase in life span of drug-treated mice relative to tumored, vehicle treated controls at a dose of 1.11 mg/kg ip.; type: functional; method in brief: as §1
Mus musculus [10] = assay: Percent increase in life span of drug-treated mice relative to tumored, vehicle treated controls at a dose of 1.25 mg/kg ip.; type: functional; method in brief: as §1
Mus musculus [11] = assay: Percent increase in life span of drug-treated mice relative to tumored, vehicle treated controls at a dose of 1.67 mg/kg ip.; type: functional; method in brief: as §1
Mus musculus [12] = assay: Antitumor activity against P388 tumor in mice, at a dose of 3.75 mg/kg per ip administration.; type: functional; conditions: route intraperitoneal; method in brief: as §2
Mus musculus [13] = assay: Antitumor activity against L1210 tumor in mice, at a dose of 1.25 mg/kg per ip administration.; type: functional; conditions: route intraperitoneal; method in brief: as §2
Mus musculus [14] = assay: Antitumor activity against L1210 tumor in mice, at a dose of 2.5 mg/kg per ip administration.; type: functional; conditions: route intraperitoneal; method in brief: as §2
Mus musculus [15] = assay: Antitumor activity against L1210 tumor in mice, at a dose of 1.67 mg/kg per ip administration.; type: functional; conditions: route intraperitoneal; method in brief: as §2
Mus musculus [16] = assay: Antitumor activity against P388 tumor in mice, at a dose of 1.11 mg/kg per ip administration.; type: functional; conditions: route intraperitoneal; method in brief: as §2
Mus musculus [17] = assay: Antitumor activity against P388 tumor in mice, at a dose of 1.67 mg/kg per ip administration.; type: functional; conditions: route intraperitoneal; method in brief: as §2
Mus musculus [18] = assay: Antitumor activity against L1210 tumor in mice, at a dose of 0.68 mg/kg per ip administration.; type: functional; conditions: route intraperitoneal; method in brief: as §2
Mus musculus [19] = assay: Antitumor activity against L1210 tumor in mice, at a dose of 1.11 mg/kg per ip administration.; type: functional; conditions: route intraperitoneal; method in brief: as §2
Mus musculus [20] = assay: Antitumor activity against P388 tumor in mice, at a dose of 2.5 mg/kg per ip administration.; type: functional; conditions: route intraperitoneal; method in brief: as §2
Mus musculus [21] = assay: Percent increase in life span of drug-treated mice relative to tumored, vehicle treated controls at a dose of 2.5 mg/kg ip.; type: functional; method in brief: as §1
Mus musculus [22] = assay: Percent increase in life span of drug-treated mice relative to tumored, vehicle treated controls at a dose of 500 mg/kg oral treatment; type: functional
Method in brief: (§3)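 CDF1 mice were implanted ip with 10^6 L1210 cells on day 0. Oral treatment was given on day 1 only, 24 h after implantation. In combinations, the deaminase inhibitor was given as two 250 mg/kg doses 30 min apart, as one dose immediately before ara-C, or as half the dose 30 min before and half immediately after ara-C. %ILS was calculated versus vehicle-treated tumored controls.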

Mus musculus [23] = assay: Percent increase in life span of drug-treated mice relative to tumored, vehicle treated controls at a dose of 500 mg/kg orally in the presence of 500 mg/kg of zebularine.; type: functional; conditions: po; method in brief: as §3
Mus musculus [24] = assay: Percent increase in life span of drug-treated mice relative to tumored, vehicle treated controls at a dose of 100 mg/kg oral treatment; type: functional; method in brief: as §3
Mus musculus [25] = assay: Antitumor activity against L1210 tumor in mice, at a dose of 500 mg/kg peroral administration in the presence of 100 mg/kg of zebularine.; type: functional
Mus musculus [26] = assay: Antitumor activity against L1210 tumor in mice, at a dose of 500 mg/kg peroral administration in the presence of 10 mg/kg of zebularine.; type: functional
Mus musculus [27] = assay: Antitumor activity against L1210 tumor in mice, at a dose of 500 mg/kg peroral administration.; type: functional; conditions: route oral
Method in brief: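 CDF1 mice received L1210 leukemia ip. Treatment was oral on day 1 only, 24 h after implantation, with ara-C at 500 mg/kg. Zebularine was given as a single dose immediately before ara-C, or as divided doses (e.g. 2 × 250 mg/kg 30 min apart, or half 30 min before and half immediately after). Read-out was % increase in life span.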

Mus musculus [28] = assay: Percent increase in life span of drug-treated mice relative to tumored, vehicle treated controls at a dose of 3.13 mg/kg ip.; type: functional; method in brief: as §1
Mus musculus [29] = assay: Percent increase in life span of drug-treated mice relative to tumored, vehicle treated controls at a dose of 6.25 mg/kg ip.; type: functional; method in brief: as §1
Mus musculus [30] = assay: Percent increase in life span of drug-treated mice relative to tumored, vehicle treated controls at a dose of 600 mg/kg ip.; type: functional; method in brief: as §1
Mus musculus [31] = assay: Antitumor activity against P388 tumor in mice, at a dose of 200 mg/kg per ip administration.; type: functional; conditions: route intraperitoneal; method in brief: as §2
Mus musculus [32] = assay: (§4) Antitumor activity against P388 tumor in mice, at a dose of 400 mg/kg per ip administration.; type: functional; conditions: route intraperitoneal; method in brief: as §2
Mus musculus [33] = assay: Antitumor activity against P388 tumor in mice, at a dose of 600 mg/kg per ip administration.; type: functional; conditions: route intraperitoneal; method in brief: as §2
Mus musculus [34] = assay: as §4; type: functional; conditions: route intraperitoneal; method in brief: as §2; remark: listed apart in the source
Mus musculus [35] = assay: Antitumor activity against ara-c resistance L1210 tumor in mice, at a dose of 200 mg/kg per ip administration.; type: functional; conditions: route intraperitoneal
Method in brief: (§5)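 An ara-C-resistant L1210 leukemia line (10^6 cells) was implanted ip on day 0 in CDF1 mice. Compound was given ip in physiologic saline daily on days 1–9. Read-out was % increase in life span versus saline-treated tumored controls, plus body-weight change difference.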

Mus musculus [36] = assay: Antitumor activity against ara-c resistance L1210 tumor in mice, at a dose of 400 mg/kg per ip administration.; type: functional; conditions: route intraperitoneal; method in brief: as §5
Mus musculus [37] = assay: Antitumor activity against ara-c resistance L1210 tumor in mice, at a dose of 800 mg/kg per ip administration.; type: functional; conditions: route intraperitoneal; method in brief: as §5
Mus musculus [38] = assay: Antitumor activity against […] tumor in mice, at a dose of 400 mg/kg per ip administration.; type: functional; conditions: route intraperitoneal; method in brief: as §2
Mus musculus [39] = assay: Antitumor activity against B16 tumor in mice, at a dose of 200 mg/kg per ip administration.; type: functional; conditions: route intraperitoneal; method in brief: as §2
Mus musculus [40] = assay: Antitumor activity against B16 tumor in mice, at a dose of 400 mg/kg per ip administration.; type: functional; conditions: route intraperitoneal; method in brief: as §2
Mus musculus [41] = assay: Antitumor activity against B16 tumor in mice, at a dose of 800 mg/kg per ip administration.; type: functional; conditions: route intraperitoneal; method in brief: as §2
Mus musculus [42] = assay: Antitumor activity against L1210 tumor in mice, at a dose of 1600 mg/kg per oral administration.
Mus musculus [43] = assay: Percent increase in life span of drug-treated mice relative to tumored, vehicle treated controls at a dose of 1600 mg/kg orally.; conditions: oral
Mus musculus [44] = assay: Percent increase in life span of drug-treated mice relative to tumored, vehicle treated controls at a dose of 800 mg/kg, ip administration
Mus musculus [45] = assay: Percent increase in life span of drug-treated mice relative to tumored, vehicle treated controls at a dose of 800 mg/kg oral administration

## O=c1ncccn1[C@@H]1O[C@H](CO)[C@@H](O)[C@@H]1F
Mus musculus [1]
  ILS at 200 mg/kg: 31%
Mus musculus [2]; Mus musculus, ip
  ILS at 400 mg/kg: 37%
Mus musculus [3]; Mus musculus, ip
  ILS at 800 mg/kg: 43%
Mus musculus [4]
  Weight change difference: 0 g
Mus musculus [5]
  Weight change difference: 1 g
Mus musculus [6]
  Weight change difference: 1 g

## O=c1ncc(F)cn1C1O[C@H](CO)[C@@H](O)[C@H]1O (some centres undefined)
Mus musculus [7]
  ILS at 3.75 mg/kg: 60%
Mus musculus [8]
  ILS at 0.68 mg/kg: 62%
Mus musculus [9]
  ILS: 75% and 50%
Mus musculus [10]
  ILS at 1.25 mg/kg: 75%
Mus musculus [11]
  ILS: 118% and 45% and 50%
Mus musculus [12]
  Weight change difference: -2 g
Mus musculus [13]
  Weight change difference: 0 g
Mus musculus [14]
  Weight change difference: -1 g and -2 g
Mus musculus [15]
  Weight change difference: -1 g
Mus musculus [16]
  Weight change difference: -1 g
Mus musculus [17]
  Weight change difference: -2 g
Mus musculus [18]
  Weight change difference: 0 g
Mus musculus [19]
  Weight change difference: 0 g
Mus musculus [20]
  Weight change difference: -2 g
Mus musculus [21]
  ILS: 137% [middle of 4 runs]

## Nc1ccn([C@@H]2O[C@H](CO)[C@@H](O)[C@@H]2O)c(=O)n1 [CYTARABINE]
Mus musculus [22]
  ILS: 44% and 74% and 80%
Mus musculus [23]
  ILS at 500 mg/kg: 74%
Mus musculus [24]; 100 mg/kg
  ILS: 68%
Mus musculus [24]; Mus musculus, po
  ILS at 100 mg/kg: 68%
Mus musculus [25]
  Weight change difference: -1 g
Mus musculus [26]
  Weight change difference: -2.2 g
Mus musculus [27]
  Weight change difference: -0.5 g

## OC[C@H]1O[C@@H](n2cnc3cncnc32)[C@H](O)[C@@H]1O [NEBULARINE]
Mus musculus [28]; 3.13 mg/kg
  ILS: 52%
Mus musculus [28]; Mus musculus, ip
  ILS at 3.13 mg/kg: 60%
Mus musculus [29]; 6.25 mg/kg
  ILS: 34%
Mus musculus [29]; Mus musculus, ip
  ILS at 6.25 mg/kg: 40%

## O=c1ncccn1[C@@H]1O[C@H](CO)[C@@H](O)[C@H]1O [ZEBULARINE]
Mus musculus [1]; 200 mg/kg
  ILS: 34% and 25% and 40%
Mus musculus [1]
  ILS at 200 mg/kg: 36%
Mus musculus [2]; 400 mg/kg
  ILS: 66% [middle of 7 runs]
Mus musculus [30]
  ILS at 600 mg/kg: 45%
Mus musculus [3]; 800 mg/kg
  ILS: 77% [middle of 5 runs]
Mus musculus [31]
  Weight change difference: -2 g and -0.7 g
Mus musculus [32]
  Weight change difference: -2.3 g
Mus musculus [33]
  Weight change difference: -1.3 g
Mus musculus [34]
  Weight change difference: -1.2 g
Mus musculus [35]
  Weight change difference: -1.6 g
Mus musculus [36]
  Weight change difference: -1.8 g
Mus musculus [37]
  Weight change difference: -3.4 g
Mus musculus [4]
  Weight change difference: -0.4 g
Mus musculus [5]
  Weight change difference: -2.8 g
Mus musculus [38]
  Weight change difference: -2.1 g
Mus musculus [39]
  Weight change difference: -0.5 g
Mus musculus [40]
  Weight change difference: -0.1 g and -0.2 g
Mus musculus [41]
  Weight change difference: 0 g
Mus musculus [42]
  Weight change difference: -2.3 g
Mus musculus [43]
  ILS at 1600 mg/kg: 112%
Mus musculus [44]
  ILS at 800 mg/kg: 110%
Mus musculus [45]
  ILS at 800 mg/kg: 81%
